Compound activity as filed in PubChem.
Hits are enriched below; roughly 2.6% of the tested compounds scored in any of these assays.
DENV2 CPE = protects cells from dengue virus 2 cytopathic effect; DENV2-infected cells, cytopathic effect rescue, plate reader; CPE inhibition, % at 9.99 µM; 1.7% of 350,000 active; AID 651640; in the data active means CPE inhibition above about 20%, passing the limit was not always enough; inconclusive means no clear call, values can overlap the other calls; tested in BHK-21 cells
miR122 inh = inhibitors of miR-122 in Huh7 cells; Huh7 miR-122 Renilla luciferase sensor, 48 h; neutral wells = 0, positive control = 100; activation (reporter increase), % at 12.5 µM; 0.3% of 340,000 active; AID 602342;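 active means mean replicate activation score at least 90 and every replicate individually at or above 90; inconclusive means only one of the two criteria met; inactive means neither criterion met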;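 further: higher luciferase means less miR-122 activity so hits act as miR-122 inhibitors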
GSIS activator = primary screen for activators of insulin secretion dependent on glucose, INS-1E cells, GLuc reporter luminescence; INS-1E GLuc reporter insulin secretion, 2-3 h; activation, % at 16.6 µM; 0.61% of 370,000 active; AID 743287;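 active means lowest replicate activation of at least 40%, so every replicate reaches that level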
E-sel inducer = E-selectin induction on HUVECs | HUVEC E-selectin immunofluorescence imaging; normalized: neutral wells 0, TNF-alpha wells 100 | 0.37% of 260,000 active | P16581 | activation, % at 7.58 µM;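 active means mean E-selectin-positive cell signal at least 10% of the positive control, reached in at least 60% of replicates, without over 20% cell loss; inconclusive means no rule given, readout overlaps actives, possibly toxicity-flagged; inactive means the rest, including those meeting only one limit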
Target sequence (P16581 whole entry, looked up): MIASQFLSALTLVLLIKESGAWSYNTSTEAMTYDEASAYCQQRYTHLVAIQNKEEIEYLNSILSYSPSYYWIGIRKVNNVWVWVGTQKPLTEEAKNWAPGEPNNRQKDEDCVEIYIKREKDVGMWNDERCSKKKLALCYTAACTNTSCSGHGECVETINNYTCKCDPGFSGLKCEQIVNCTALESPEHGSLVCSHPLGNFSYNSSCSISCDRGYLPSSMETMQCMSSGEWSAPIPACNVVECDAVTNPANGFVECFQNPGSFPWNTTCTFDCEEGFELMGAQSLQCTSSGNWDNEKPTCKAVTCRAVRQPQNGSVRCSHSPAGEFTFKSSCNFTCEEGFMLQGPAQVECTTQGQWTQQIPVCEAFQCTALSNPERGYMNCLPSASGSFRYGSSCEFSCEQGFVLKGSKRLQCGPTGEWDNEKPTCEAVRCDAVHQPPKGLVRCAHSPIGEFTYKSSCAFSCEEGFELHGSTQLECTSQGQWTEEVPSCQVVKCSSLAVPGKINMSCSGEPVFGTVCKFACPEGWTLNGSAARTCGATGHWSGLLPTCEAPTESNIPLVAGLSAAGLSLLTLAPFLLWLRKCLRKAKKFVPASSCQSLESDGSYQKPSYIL
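Test system: HUVEC; input: 3,000 HUVEC/well; measured by: immunofluorescence imaging; read-out: % PE-positive cells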
F508del corr = correctors of CFTR F508del function in bronchial epithelial cells | CFBE cells, YFP halide quenching; stimulated with forskolin plus potentiator P3; % fluorescence drop versus neutral controls | activity (quench increase), % at 7.58 µM | 0.36% of 350,000 active;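 active means mean added fluorescence quench of at least 8% versus neutral control, with both replicates also reaching 8%; inconclusive means only one of the mean or replicate conditions met; inactive means mean below 8% and not both replicates reaching 8%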;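 further: cells transiently co-express mutant CFTR-F508del with the halide-sensitive YFP; corrector assay measuring rescue of mutant channel to the surface after 24 h compound exposure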
ERAP1 inh = ERAP1 (human) enzyme inhibition; 0.15% of 340,000 active; AID 652197; recombinant ERAP1, Leu-AMC fluorescence, 60 min; Q9NZ08; inhibition, % at 10.7 µM;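 active means mean replicate inhibition of at least 30%, or all replicates individually reaching that 30% level; inactive means mean below 30% and not every replicate reaching it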
Each line names hits and unclear results; the compound was inactive in the other large screens; [ ] = another dose, or the depositor's remark.

Cc1ccccc1CSCc1ccc(C(=O)NCCCN2CCOCC2)o1	GSIS activator 46.1 (no result: E-sel inducer)
CCOc1ccc(C2CC(c3cccc(Cl)c3)n3nc(N)nc3N2)cc1 (stereo unspecified)	none
O=C(O)CN1C(=O)/C(=C\c2ccccc2OCc2ccc(F)cc2)SC1=S	ERAP1 inh 32.3
CCS(=O)(=O)N1CCC2(CC1)CN(C(=O)Cc1ccccn1)[C@H](CO)c1[nH]c3cc(OC)ccc3c12	none (no result: miR122 inh)
C[C@@H]1CN([C@@H](C)CO)C(=O)c2cc(NS(=O)(=O)c3ccccc3)ccc2O[C@@H](C)CCCCO[C@@H]1CN(C)Cc1ccc(C(F)(F)F)cc1	none
CC(C)(C)[S@](=O)N1Cc2cc(C(=O)N3CCCCC3)nc(-c3cccc(C4=CCCC4)c3)c2[C@@H]1CCO	DENV2 CPE 26.1 (no result: miR122 inh)
COc1ccccc1-c1cnc2c(c1)C(=O)N([C@@H](C)CO)C[C@H](C)[C@@H](CN(C)Cc1cncnc1)O2	none
CCc1cccc(CC)c1NC(=O)CSc1nnc(C2CC2)n1C	GSIS activator 44.6 (no result: E-sel inducer)
O=C(C[C@@H]1CC[C@H](NC(=O)Nc2cc(F)ccc2F)[C@H](CO)O1)NCCCN1CCOCC1	none (no result: miR122 inh)
CCCCCCN1C[C@H](O)[C@@H](n2cc(-c3ccc(F)cc3)nn2)C[C@@H]1c1ccccc1	DENV2 CPE inconclusive
C[C@@H]1CCCCO[C@H](CN(C)C(=O)Nc2ccc(F)cc2)[C@@H](C)CN([C@H](C)CO)C(=O)c2cc(NC(=O)Nc3ccc4c(c3)OCO4)ccc2O1	none
CCn1cc(C(=O)NC(=S)Nc2sc3c(c2C(=O)OC)CCCCCC3)cn1	GSIS activator 74.0 (no result: DENV2 CPE, F508del corr, ERAP1 inh)
CCCNC(=O)C[C@@H]1CC[C@H]2[C@@H](COc3ccc(NC(=O)c4ccccc4)cc3C(=O)N2C)O1	none
Cc1ccc(S(=O)(=O)Nc2ccc3c(c2)C(=O)N([C@H](C)CO)C[C@@H](C)[C@@H](CN(C)C(=O)NC(C)C)OCCCC[C@H](C)O3)cc1	none
CCOC(=O)C1=CN(Cc2cccc(Br)c2)S(=O)(=O)N(C)C1C (stereo unspecified)	DENV2 CPE 37
COc1ccc(N=C2C(=O)N3CCCc4cccc2c43)cc1	F508del corr 11.9 (no result: miR122 inh)
CC1(C(=O)NCc2cccc3ccccc23)CCN1Cc1ccc2ccccc2c1 (stereo unspecified)	none
O=C(Nc1ccccc1F)N1C[C@H]2[C@@H](c3ccccc31)[C@@H](CO)N2C(=O)c1ccc(F)cc1	miR122 inh 240[16.7 µM]
C[C@H](CO)N1C[C@H](C)[C@H](CN(C)Cc2ccc(C(=O)Nc3ccccc3N)cc2)Oc2ccc(NC(=O)Nc3ccc(F)cc3)cc2CC1=O	miR122 inh 267.3[16.7 µM]
CCCNC(=O)N1CC2(CN(C)C2)c2c([nH]c3cc(OC)ccc23)[C@@H]1CO	none (no result: miR122 inh, ERAP1 inh)
CN(C)C(=O)[C@H]1[C@H](CO)[C@H]2Cn3c(cccc3=O)[C@H]2N1CC1CCCCC1	none (no result: miR122 inh)
C[C@@H]1CCCCO[C@H](CN(C)C(=O)NC2CCCCC2)[C@@H](C)CN([C@@H](C)CO)C(=O)c2cc(NC(=O)NC3CCCCC3)ccc2O1	DENV2 CPE 46.8
C[C@@H]1CCCCO[C@@H](CN(C)S(=O)(=O)c2ccccc2)[C@H](C)CN([C@@H](C)CO)C(=O)c2cc(NS(C)(=O)=O)ccc2O1	none
Cc1ccc(S(=O)(=O)N(CC(=O)NCc2ccc(F)cc2)C(=O)N2CCN(C)CC2)cc1	DENV2 CPE 31.0
O=C(C1CC1)N1CC2(C1)[C@@H](c1ccccc1)[C@@H](CO)N2Cc1nccs1	none (no result: miR122 inh)
COc1ccc(/C=N/Nc2ncnc3c2[nH]c2ccccc23)c(OC)c1OC	GSIS activator 68 (no result: DENV2 CPE, F508del corr, ERAP1 inh)
CC(C)NC(=O)Nc1ccc2c(c1)CC(=O)N([C@@H](C)CO)C[C@@H](C)[C@H](CN(C)Cc1ccncc1)O2	none
COc1ccc2c3c([nH]c2c1)[C@@H](CO)N(C(=O)C1CCCCC1)CC31CCN(C(=O)c2ccncc2)CC1	none (no result: miR122 inh)
C[C@H]1CCCCO[C@H](CN(C)C(=O)c2ccccc2)[C@@H](C)CN([C@@H](C)CO)C(=O)c2cc(NS(=O)(=O)c3ccc(F)cc3)ccc2O1	none
O=C(Nc1nnc(Cc2ccccc2F)s1)c1ccccc1Cl	DENV2 CPE 78.0
COc1cccc(-c2ccc3c(c2)[C@@H]2[C@@H](CCN2S(=O)(=O)c2cn(C)cn2)[C@@H](CO)N3)c1	DENV2 CPE 35
C[C@H]1CN([C@@H](C)CO)S(=O)(=O)c2ccc(C#CCN(C)C)cc2O[C@H]1CN(C)C(=O)C1CCC1	DENV2 CPE 29
Cc1cccc(Nc2nnc(SCC(=O)NC(=O)Nc3ccc4c(c3)OCCO4)s2)c1	none (no result: F508del corr)
C[C@@H]1CCCCO[C@@H](CN(C)C(=O)NC2CCCCC2)[C@H](C)CN([C@H](C)CO)C(=O)c2cc(NC(=O)Nc3ccc(F)cc3)ccc2O1	none (no result: E-sel inducer)
O=C(NC(=S)Nc1ccccn1)c1cncc(Br)c1	E-sel inducer 26 (no result: miR122 inh)
CN1C[C@H]2[C@@H](c3ccccc31)[C@@H](CO)N2C(=O)C1CCCC1	DENV2 CPE 27
Cc1ccc(-c2ccc([C@H]3[C@H](CO)N4C(=O)CN(C(=O)Nc5cccc(F)c5)C[C@@H]34)cc2)cc1	none (no result: miR122 inh)
COc1ccc(NC(=O)N[C@@H]2CC[C@@H](CCn3cc(-c4ccc(F)cc4)nn3)O[C@@H]2CO)cc1	F508del corr 9.2 (no result: miR122 inh)
Cc1c(C(=O)Nc2ccccc2F)sc2ncn(CC(=O)N3CCOCC3)c(=O)c12	DENV2 CPE 52 (no result: E-sel inducer)
COc1ccc(C(=O)Nc2ccc(NC(=O)c3cccc(F)c3)cn2)cc1	F508del corr 13.3 (no result: miR122 inh, E-sel inducer)
COCCNC(=O)[C@H]1[C@H](CO)[C@H]2Cn3c(cccc3=O)[C@H]2N1Cc1ccccc1OC	none (no result: miR122 inh)
Cc1cc(C(F)F)n2ncc(C(=O)NCc3ccc(F)cc3)c2n1	GSIS activator 44
COc1ccccc1C(CNc1ncnc2sc(C)c(C)c12)N(C)C (stereo unspecified)	DENV2 CPE 46
COc1ccc(C2CC(=O)C(c3ccc(C)cc3)=CN2Cc2ccccc2)cc1 (stereo unspecified)	GSIS activator 159 (no result: miR122 inh)
C/C=C/c1cnc2c(c1)C(=O)N([C@@H](C)CO)C[C@@H](C)[C@@H](CN(C)C(=O)Nc1ccc(F)cc1)O2	none
COc1ccc(C2=NOC(C(=O)NCc3ccccn3)C2)cc1 (stereo unspecified)	none (no result: DENV2 CPE, GSIS activator, E-sel inducer, F508del corr, ERAP1 inh)
COC(=O)C1=C(C)N(Cc2cccc(C(F)(F)F)c2)C(=NCC2CC2)NC1c1cccc(C(F)(F)F)c1 (stereo unspecified)	GSIS activator 420 (no result: miR122 inh)
O=C(C[C@H]1CC[C@H]2[C@@H](COC[C@@H](O)CN2C(=O)Nc2cc(Cl)cc(Cl)c2)O1)N1CCCCC1	DENV2 CPE 30
COc1ccccc1-c1cnc2c(c1)C(=O)N([C@H](C)CO)C[C@H](C)[C@@H](CN(C)C(C)=O)O2	none
Fc1cccc(Cl)c1-c1nnc2ccc3ccccc3n12	none (no result: miR122 inh, E-sel inducer)
C[C@@H]1CN([C@@H](C)CO)C(=O)c2cccc(NS(=O)(=O)c3ccc(Cl)cc3)c2O[C@@H]1CN(C)Cc1ccc(C(=O)Nc2ccccc2N)cc1	miR122 inh 129[16.7 µM]
